What was measured:
[1] = target: T1, Growth hormone secretagogue receptor type 1 (Homo sapiens, UniProt Q92847); assay: Activity at human GHS1a receptor expressed in CHO cells assessed as accumulation of intracellular calcium level at 10 uM relative to ghrelin; format: functional, cell-based
Outline: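 CHO cells transiently electroporated with hGHS-R1a, loaded 24 h later with 1 μM Fluo-4AM (1 h, 37 °C, dark), then de-esterified 30 min at room temperature. Fluorescence (ex 485/em 525 nm) recorded over 60 s, compound at 10 μM added at 15 s. Triplicates, at least two independent experiments. Response expressed as percent of maximum with 0.1 μM ghrelin.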

[2] = target: T1, Growth hormone secretagogue receptor type 1; assay: Displacement of [125I]His9-ghrelin from human cloned GHS1a receptor expressed in LLC PK1 cells; format: cell-based
[3] = target: T1, Growth hormone secretagogue receptor type 1; assay: Agonist activity at human GHS1a receptor expressed in CHO cells assessed as accumulation of intracellular calcium level; format: functional, cell-based
Outline: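 Fluo-4AM calcium assay in CHO cells transiently expressing hGHS-R1a. Fluorescence recorded at ex 485/em 525 nm over 60 s after automated addition of increasing agonist concentrations. EC50 taken from the dose-response curve.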

[4] = target: T1, Growth hormone secretagogue receptor type 1; assay: Antagonist activity at human GHS1a receptor expressed in CHO cells assessed as accumulation of intracellular calcium level; format: functional, cell-based
[5] = tested on: Rattus norvegicus; assay: Inhibition of hexarelin-stimulated cumulative food intake per 100 g body weight of Sprague-Dawley rat at 20 ug/kg; format: functional
Outline: (§1)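 Young-adult male rats (125–150 g), singly housed, acclimated and trained. Compound given sc at time −10 min (0, 20, 80, 160 or 320 μg/kg), then hexarelin 80 μg/kg sc at time 0. Rats returned to home cages with a known amount of chow. Cumulative intake recorded as g food/100 g body weight at 2 h and 6 h.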

[6] = species: Rattus norvegicus; assay: Inhibition of hexarelin-stimulated cumulative food intake per 100 g body weight of Sprague-Dawley rat at 160 ug after 6 hrs; format: functional; outline: as §1
[7] = species: Rattus norvegicus; assay: Inhibition of hexarelin-stimulated cumulative food intake per 100 g body weight of Sprague-Dawley rat at 160 ug after 2 hrs; format: functional; outline: as §1
[8] = tested on: Rattus norvegicus; assay: Inhibition of hexarelin-stimulated cumulative food intake per 100 g body weight of Sprague-Dawley rat at 320 ug/kg; format: functional; outline: as §1
[9] = tested on: Rattus norvegicus; assay: Inhibition of growth hormone secretion in infant Sprague-Dawley rat at 160 ug/kg, sc; format: functional
Outline: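 Male 10-day-old pups (~25 g), separated from dams 1 h before testing, groups of eight. Dosed sc with vehicle (DMSO, final 1:300), compound 160 μg/kg, or compound 10 min before hexarelin 80 μg/kg sc. Decapitated 15 min later; plasma GH measured by rat GH enzyme immunoassay and expressed as ng/mL against the NIDDK-rGH-RP-2 standard.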

[10] = tested on: Rattus norvegicus; assay: Inhibition of hexarelin-stimulated cumulative food intake per 100 g body weight of Sprague-Dawley rat at 80 ug/kg; format: functional; outline: as §1
[11] = species: Rattus norvegicus; assay: Effect on cumulative food intake per 100 g body weight of Sprague-Dawley rat at 160 ug after 2 hrs; format: functional
Outline: (§2)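 Young-adult male rats (125–150 g), singly housed, acclimated 1 week and trained daily for a further week. Test compound given sc at 160 μg/kg mid-morning, then returned to cages with a known amount of chow. Cumulative intake recorded at 2 or 6 h as g food/100 g body weight.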

[12] = species: Rattus norvegicus; assay: Effect on cumulative food intake per 100 g body weight of Sprague-Dawley rat at 160 ug after 6 hrs; format: functional; outline: as §2

T1 sequence (Q92847 whole entry): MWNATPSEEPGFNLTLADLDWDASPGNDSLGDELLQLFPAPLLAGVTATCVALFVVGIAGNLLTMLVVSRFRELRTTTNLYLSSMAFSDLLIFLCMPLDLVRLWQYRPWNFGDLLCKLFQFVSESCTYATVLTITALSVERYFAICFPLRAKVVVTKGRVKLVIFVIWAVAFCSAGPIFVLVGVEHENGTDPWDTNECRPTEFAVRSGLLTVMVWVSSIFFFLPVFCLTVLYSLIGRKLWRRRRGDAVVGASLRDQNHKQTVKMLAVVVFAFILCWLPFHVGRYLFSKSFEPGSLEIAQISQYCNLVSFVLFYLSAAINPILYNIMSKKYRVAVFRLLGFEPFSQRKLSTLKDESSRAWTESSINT

Row | SMILES | Activity [1] | IC50 [2] | EC50 [3] | Kb [4] | Activity [5] | Activity [6] | Activity [7] | Activity [8] | Activity [9] | Activity [10] | Activity [11] | Activity [12]
1 | CCc1ccc(-n2c(CCc3c[nH]c4ccccc34)nnc2[C@@H](Cc2c[nH]c3ccccc23)NC(=O)C2CCNCC2)cc1 | 100% | 96 nM | 15 nM |  |  |  |  |  |  |  |  | 
2 | COc1ccc(Cn2c(CCc3ccccc3)nnc2[C@@H](Cc2c[nH]c3ccccc23)NC(=O)[C@H]2CCCNC2)cc1 | 20% |  |  | 10 nM |  |  |  |  |  |  |  | 
3 | COc1ccc(Cn2c(CCC3C=Nc4ccccc43)nnc2[C@@H](Cc2c[nH]c3ccccc23)NC(=O)CN)cc1 (stereo partly drawn) | 2% | 138 nM |  |  |  |  |  |  |  |  |  | 
4 | Cc1ncccc1-n1c(CCc2ccccc2)nnc1[C@@H](Cc1c[nH]c2ccccc12)NC(=O)C1CCNCC1 | 78% | > 1000 nM |  |  |  |  |  |  |  |  |  | 
5 | CCc1ccc(-n2c(CCc3c[nH]c4ccccc34)nnc2[C@@H](Cc2c[nH]c3ccccc23)NC(=O)[C@@H]2CCCN2)cc1 | 5% | 350 nM |  |  |  |  |  |  |  |  |  | 
6 | COc1ccc(Cn2c(CCc3ccccc3)nnc2[C@@H](Cc2c[nH]c3ccccc23)NC(=O)CN)cc1 | 0% |  |  |  | 0.63 g | 0.28 g | 0.01 g | 0.36 g | 9.85 ng/mL | 0.56 g | 0.01 g | 0.04 g
7 | COc1ccc(Cn2c(CCc3c[nH]c4ccccc34)nnc2[C@@H](Cc2c[nH]c3ccccc23)NC(=O)CN)c(OC)c1 | 0% |  |  | 27 nM |  | 0.74 g | 0.39 g |  |  |  | 0.01 g | 0.01 g
8 | CCc1ccc(Cn2c(CCc3ccccc3)nnc2[C@@H](Cc2c[nH]c3ccccc23)NC(=O)C2CCNCC2)cc1 | 101% |  | 7.7 nM |  |  | 1.66 g | 1.4 g |  |  |  | 0.03 g | 0.35 g
9 | COc1ccc(Cn2c(CCc3c[nH]c4ccccc34)nnc2[C@@H](Cc2c[nH]c3ccccc23)NC(=O)[C@@H]2CCCN2)c(OC)c1 | 0% | 5.6 nM |  | 11 nM |  |  |  |  |  |  |  | 
10 | COc1ccc(Cn2c(CCc3ccccc3)nnc2[C@@H](Cc2c[nH]c3ccccc23)NC(=O)C2CCCCN2)cc1 (single isomer, unassigned) | 3% |  |  |  |  | 0.56 g | 0.06 g |  |  |  | 0.01 g | 0.01 g
11 | COc1ccc(Cn2c(CCc3c[nH]c4ccccc34)nnc2[C@@H](Cc2c[nH]c3ccccc23)NC(=O)C(C)(C)N)cc1 | 9% |  |  | 4 nM |  |  |  |  |  |  |  | 
12 | CC(C)(N)C(=O)N[C@H](Cc1c[nH]c2ccccc12)c1nnc(CCc2c[nH]c3ccccc23)n1Cc1ccccc1 | 73% |  |  |  |  |  |  |  |  |  |  | 
13 | COc1ccc(Cn2c(CCc3c[nH]c4ccccc34)nnc2[C@@H](Cc2c[nH]c3ccccc23)NC(=O)[C@H]2CCCNC2)cc1 | 111% |  | 2.5 nM |  |  | 0.76 g | 0.62 g |  |  |  | 0.01 g | 0.06 g
14 | COc1ccc(Cn2c(CCc3c[nH]c4ccccc34)nnc2[C@@H](Cc2c[nH]c3ccccc23)NC(=O)C2CCNCC2)cc1 | 93% |  | 3 nM |  |  | 1.05 g | 0.4 g |  |  |  | 0.01 g | 0.37 g
15 | O=C(N[C@H](Cc1c[nH]c2ccccc12)c1nnc(CCc2c[nH]c3ccccc23)n1Cc1ccccc1)C1CCNCC1 | 75% | 24 nM | 5.4 nM |  |  | 0.6 g | 0.38 g |  |  |  | 0.01 g | 0.11 g
16 | COc1ccc(-n2c(CCc3ccccc3)nnc2[C@@H](Cc2c[nH]c3ccccc23)NC(=O)CN)c(OC)c1 | 27% | > 1000 nM |  |  |  |  |  |  |  |  |  | 
17 | CCc1ccc(Cn2c(CCc3ccccc3)nnc2[C@@H](Cc2c[nH]c3ccccc23)NC(=O)[C@H]2CCCNC2)cc1 | 11% | 130 nM |  |  |  |  |  |  |  |  |  | 

Row | SMILES | Activity [1] | IC50 [2] | EC50 [3] | Kb [4] | Activity [5] | Activity [6] | Activity [7] | Activity [8] | Activity [9] | Activity [10] | Activity [11] | Activity [12]
18 | O=C(N[C@H](Cc1c[nH]c2ccccc12)c1nnc(CCc2c[nH]c3ccccc23)n1-c1ccccc1)C1CCNCC1 | 100% |  | 2.3 nM |  |  |  |  |  |  |  |  | 
19 | COc1ccc(Cn2c(CCc3c[nH]c4ccccc34)nnc2[C@@H](Cc2c[nH]c3ccccc23)NC(=O)C2CCNCC2)c(OC)c1 | 77% |  | 0.6 nM |  |  | 0.86 g | 0.11 g |  |  |  | 0.01 g | 0.01 g
20 | CCc1ccc(-n2c(CCc3c[nH]c4ccccc34)nnc2[C@@H](Cc2c[nH]c3ccccc23)NC(=O)CN)cc1 | 4% | > 1000 nM |  |  |  |  |  |  |  |  |  | 
21 | COc1ccc(Cn2c(CCc3ccccc3)nnc2[C@@H](Cc2c[nH]c3ccccc23)NC(=O)CN)c(OC)c1 | 0% | 154 nM |  |  |  | 1.48 g | 1.26 g |  |  |  | 0.01 g | 0.08 g
22 | COc1ccc(Cn2c(CCc3c[nH]c4ccccc34)nnc2[C@@H](Cc2c[nH]c3ccccc23)NC(=O)[C@H]2CCCNC2)c(OC)c1 | 48% | 6.5 nM | 5.3 nM |  |  | 0.65 g | 0.33 g |  |  |  | 0.01 g | 0.01 g
23 | CCc1ccc(Cn2c(CCc3ccccc3)nnc2[C@@H](Cc2c[nH]c3ccccc23)NC(=O)CN)cc1 | 0% | 759 nM |  |  |  | 0.81 g | 0.79 g |  |  |  | 0.01 g | 0.03 g
24 | COc1ccc(Cn2c(CCc3c[nH]c4ccccc34)nnc2[C@@H](Cc2c[nH]c3ccccc23)NC(=O)[C@@H]2CCCN2)cc1 | 2% |  |  | 6 nM |  | 0.48 g | 0.44 g |  |  |  | 0.05 g | 0.2 g
25 | O=C(N[C@H](Cc1c[nH]c2ccccc12)c1nnc(CCc2c[nH]c3ccccc23)n1Cc1ccccc1)[C@H]1CCCNC1 | 50% | 13 nM | 9.9 nM |  |  | 0.62 g | 0.16 g |  |  |  | 0.52 g | 0.6 g
26 | COc1ccc(Cn2c(CCc3c[nH]c4ccccc34)nnc2[C@@H](Cc2c[nH]c3ccccc23)NC(=O)[C@H]2CCCCN2)cc1 | 0% |  |  | 8 nM |  | 1.68 g | 1.25 g |  |  |  | 0.04 g | 0.06 g
27 | COc1ccc(Cn2c(CCc3ccccc3)nnc2[C@@H](Cc2c[nH]c3ccccc23)NC(=O)[C@@H]2CCCCN2)c(OC)c1 | 0% | 134 nM |  |  |  |  |  |  |  |  |  | 
28 | COc1ccc(Cn2c(CCc3c[nH]c4ccccc34)nnc2[C@@H](Cc2c[nH]c3ccccc23)NC(=O)[C@H]2CCCN2)cc1 | 7% |  |  | 7 nM | 0.17 g | 0.36 g | 0.05 g | 0.58 g |  | 0.15 g | 0.01 g | 0.03 g
29 | COc1ccc(Cn2c(CCc3ccccc3)nnc2[C@@H](Cc2c[nH]c3ccccc23)NC(=O)[C@@H]2C[C@@H](O)CN2)cc1 | 87% | 173 nM |  |  |  | 0.35 g | 0.02 g |  |  |  | 0.01 g | 0.01 g
30 | COc1ccc(Cn2c(CCc3ccccc3)nnc2[C@@H](Cc2c[nH]c3ccccc23)NC(=O)[C@H]2CCCCN2)cc1 | 7% |  |  |  |  | 1.07 g | 0.85 g |  | 6.09 ng/mL |  | 0.01 g | 0.01 g
31 | COc1ccc(Cn2c(CCc3ccccc3)nnc2[C@@H](Cc2c[nH]c3ccccc23)NCCN)c(OC)c1 | 59% |  | 279 nM |  |  |  |  |  |  |  |  | 
32 | NCC(=O)N[C@H](Cc1c[nH]c2ccccc12)c1nnc(CCc2ccccc2)n1-c1ccccc1 | 7% | > 1000 nM |  |  |  |  |  |  |  |  |  | 
33 | COc1ccc(Cn2c(CCc3ccccc3)nnc2[C@@H](Cc2c[nH]c3ccccc23)NC(=O)[C@@H]2CCCNC2)cc1 | 89% |  | 36 nM |  |  |  |  |  |  |  |  | 

— ChEMBL document CHEMBL1137611, “Toward potent ghrelin receptor ligands based on trisubstituted 1,2,4-triazole structure. 2. Synthesis and pharmacological in vitro and in vivo evaluations” (J Med Chem, 2007)
